The values that follow come from ChEMBL document CHEMBL4422682, “Synthesis and urease inhibitory potential of benzophenone sulfonamide hybrid in vitro and in silico” (Bioorg Med Chem, 2019).

One experiment deals with T1, Bacterial urease (Bacteria, UniProt Q03282+Q03283+Q03284).
T1 sequence (Q03282 whole entry): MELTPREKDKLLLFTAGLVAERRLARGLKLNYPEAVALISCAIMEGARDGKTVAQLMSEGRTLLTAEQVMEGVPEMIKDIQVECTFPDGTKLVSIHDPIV
T1 sequence (Q03283 whole entry): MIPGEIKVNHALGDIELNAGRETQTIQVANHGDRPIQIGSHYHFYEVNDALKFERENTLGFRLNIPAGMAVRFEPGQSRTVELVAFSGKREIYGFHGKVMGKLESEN
T1 sequence (Q03284 whole entry): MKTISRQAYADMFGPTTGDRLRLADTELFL
Nature of the experiment: (§1) Inhibition of bacterial urease using urea as substrate preincubated for 15 mins followed by substrate addition […]. Format: protein-complex assay. A digest of the protocol: (§2)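 Compounds preincubated with urease (1 U/well) for 15 min at 30 °C. Urea (100 mM, as added) introduced and incubation continued at 30 °C. Ammonia formed was detected by the Weatherburn phenol-hypochlorite method: alkaline reagent (0.5% w/v NaOH, 0.1% NaOCl) and phenol reagent (1% w/v phenol, 0.005% w/v nitroprusside) were added, then 50 min at 30 °C. Absorbance read at 630 nm on a plate reader.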
In general terms: An ELISA detects its analyte on a solid surface through an enzyme-linked reagent.
As a reminder, the IC50 is the point on the concentration scale where inhibition reaches its midpoint. Take `O=S(=O)(NN=C(c1ccccc1)c1ccccc1)c1ccc2ccccc2c1`: the IC50 entry is reported as “Not Active”.

Regarding `O=[N+]([O-])c1cccc(S(=O)(=O)NN=C(c2ccccc2)c2ccccc2)c1Cl`, the IC50 entry was “Not Active”. In the case of `O=S(=O)(NN=C(c1ccccc1)c1ccccc1)c1ccccc1Cl`, the IC50 entry is listed as “Not Active”. The same measure, in the same setting: next, `O=[N+]([O-])c1cc(S(=O)(=O)NN=C(c2ccccc2)c2ccccc2)ccc1Cl`: “Not Active”; `COc1ccc(S(=O)(=O)NN=C(c2ccccc2)c2ccccc2)cc1`: “Not Active”; `O=S(=O)(NN=C(c1ccccc1)c1ccccc1)c1cc(Cl)c(Cl)cc1Cl`: “Not Active”. `O=[N+]([O-])c1cccc(S(=O)(=O)NN=C(c2ccccc2)c2ccccc2)c1`: the IC50 result was “Not Active”.

For `CCCCS(=O)(=O)NN=C(c1ccccc1)c1ccccc1`, the IC50 entry is “Not Active”. The same measure, in the same setting: then `O=[N+]([O-])c1ccccc1S(=O)(=O)NN=C(c1ccccc1)c1ccccc1`, with “Not Active”. Same read-out and setting: next, `O=[N+]([O-])c1ccc(S(=O)(=O)NN=C(c2ccccc2)c2ccccc2)cc1`: “Not Active”; `Cc1cc(S(=O)(=O)NN=C(c2ccccc2)c2ccccc2)c(C)cc1Cl`: “Not Active”; `O=S(=O)(NN=C(c1ccccc1)c1ccccc1)c1ccc(Cl)cc1Cl`: “Not Active”. The same measure, in the same setting: next, `O=S(=O)(NN=C(c1ccccc1)c1ccccc1)c1ccccc1`: “Not Active”; `COc1ccc(S(=O)(=O)NN=C(c2ccccc2)c2ccccc2)c(OC)c1`: “Not Active”.

A further experiment concerns the target Bacterial urease (Bacteria, UniProt Q03284). The description is as §1. Format: protein-complex assay. The essentials:
as §2
The compound `CN(C)c1cccc2c(S(=O)(=O)N/N=C(\c3ccccc3)c3ccc(O)cc3)cccc12` had an IC50 of 5.7 µM. On the same count and under the same terms, then `CC(=O)NO` [ACETOHYDROXAMIC ACID], with 29.2 µM; and `O=S(=O)(N/N=C(\c1ccccc1)c1ccc(O)cc1)c1cc(Cl)ccc1Cl`, with 31.2 µM; and `O=[N+]([O-])c1ccc(S(=O)(=O)N/N=C(\c2ccccc2)c2ccc(O)cc2)cc1`, with 3.9 µM. Still for that read-out and setting: next, `CN(C)c1cccc2c(S(=O)(=O)NN=C(c3ccccc3)c3ccccc3)cccc12`: 72.2 µM; `O=S(=O)(N/N=C(\c1ccccc1)c1ccc(O)cc1)c1ccc(Cl)cc1Cl`: 18 µM; `O=[N+]([O-])c1cccc(S(=O)(=O)N/N=C(\c2ccccc2)c2ccc(O)cc2)c1`: 13.7 µM.

Consider `O=S(=O)(NN=C(c1ccccc1)c1ccccc1)c1cc(Cl)cc(Cl)c1O`, for which the half-maximal inhibitory concentration (IC50) came to 71.6 µM. Still for that read-out and setting: next, `O=S(=O)(N/N=C(\c1ccccc1)c1ccc(O)cc1)c1cc(Cl)cc(Cl)c1O`: 4.97 µM; `COc1ccc(S(=O)(=O)N/N=C(\c2ccccc2)c2ccc(O)cc2)cc1`: 14.5 µM; `O=S(=O)(N/N=C(\c1ccccc1)c1ccc(O)cc1)c1cc(Cl)c(Cl)cc1Cl`: 57.9 µM.

`O=S(=O)(N/N=C(\c1ccccc1)c1ccc(O)cc1)c1ccccc1Cl` came in with an IC50 of 16.9 µM. On the same count and under the same terms, then `Cc1ccc([N+](=O)[O-])cc1S(=O)(=O)NN=C(c1ccccc1)c1ccccc1`, with 69 µM; and `O=S(=O)(N/N=C(\c1ccccc1)c1ccc(O)cc1)c1ccccc1`, with 16.3 µM; and `CS(=O)(=O)N/N=C(\c1ccccc1)c1ccc(O)cc1`, with 43.4 µM. For the compound `O=S(=O)(CCCl)N/N=C(\c1ccccc1)c1ccc(O)cc1`, the IC50 was 55 µM. `O=S(=O)(NN=C(c1ccccc1)c1ccccc1)c1ccc(Cl)cc1`: the IC50 came out at 66.1 µM. On the same count and under the same terms, then `O=[N+]([O-])c1ccc(S(=O)(=O)NN=C(c2ccccc2)c2ccccc2)c([N+](=O)[O-])c1`, with 69 µM.

For the next experiment, the target named is Bacterial urease (Bacteria) (UniProt Q03282+Q03283+Q03284). Nature of the experiment: Potency index, ratio of acetohydroxamic acid IC50 to test compound IC50 for bacterial urease. Format: protein-complex assay. A digest of the protocol:
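Spectrophotometric urease inhibition assay underlying the IC50s in the ratio, for test compounds and acetohydroxamic acid. Compound pre-incubated with urease (1 U/well) at 30 °C for 15 min. Urea (100 mM) was added and incubation continued at 30 °C. Phenol–nitroprusside and alkaline hypochlorite reagents were added, then 50 min at 30 °C. Ammonia was measured by the Weatherburn method, with absorbance change at 630 nm.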
Regarding `O=[N+]([O-])c1ccc(S(=O)(=O)N/N=C(\c2ccccc2)c2ccc(O)cc2)cc1`, the Ratio IC50 is 10.

Another experiment deals with T2, Urease (Canavalia ensiformis, UniProt P07374). Nature of the experiment: Inhibition of jack bean urease using urea as substrate preincubated for 15 mins followed by substrate addition and measured after 10 mins by ELISA. A digest of the protocol: as §2
T2 sequence (P07374 whole entry): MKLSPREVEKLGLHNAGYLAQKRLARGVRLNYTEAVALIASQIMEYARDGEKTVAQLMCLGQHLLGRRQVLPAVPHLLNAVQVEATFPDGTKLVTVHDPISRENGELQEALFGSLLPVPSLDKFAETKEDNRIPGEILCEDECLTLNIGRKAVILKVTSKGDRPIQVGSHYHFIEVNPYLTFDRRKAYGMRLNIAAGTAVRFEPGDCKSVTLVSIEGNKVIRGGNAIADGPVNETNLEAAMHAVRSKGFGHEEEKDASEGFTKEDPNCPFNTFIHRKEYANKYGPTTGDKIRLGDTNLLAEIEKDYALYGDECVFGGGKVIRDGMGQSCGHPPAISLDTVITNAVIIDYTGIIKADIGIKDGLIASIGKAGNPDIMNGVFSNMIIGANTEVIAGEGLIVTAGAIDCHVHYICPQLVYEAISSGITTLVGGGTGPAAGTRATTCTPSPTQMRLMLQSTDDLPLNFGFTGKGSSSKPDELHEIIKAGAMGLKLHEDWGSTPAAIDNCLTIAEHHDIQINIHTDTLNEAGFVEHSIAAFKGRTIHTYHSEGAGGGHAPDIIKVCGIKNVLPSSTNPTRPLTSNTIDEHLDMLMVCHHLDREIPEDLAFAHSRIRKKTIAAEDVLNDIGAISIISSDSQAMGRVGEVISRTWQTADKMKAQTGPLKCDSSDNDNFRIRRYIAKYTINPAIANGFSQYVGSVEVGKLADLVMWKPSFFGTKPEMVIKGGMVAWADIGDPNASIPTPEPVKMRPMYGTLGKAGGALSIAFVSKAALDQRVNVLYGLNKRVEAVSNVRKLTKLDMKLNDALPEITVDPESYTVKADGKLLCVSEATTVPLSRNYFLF
For `O=[N+]([O-])c1ccc(NC(=S)N/N=C(\c2ccccc2)c2ccc(O)cc2)cc1`, the concentration for half-maximal inhibition (IC50) is 26.1 µM. The same measure, in the same setting: next, `CC(=O)Nc1ccc(S(=O)(=O)Nc2ccc(Br)cc2)cc1`: 62.4 µM; `Oc1ccc(/C(=N/NC(=S)Nc2cccc(Br)c2)c2ccccc2)cc1`: 8.7 µM.

Another experiment deals with T2, Urease. As to the kind of experiment: Inhibition of jack bean urease assessed as reduction in ammonia production using urea as substrate after 30 mins by indophenol method. The essentials:
as §2
Take `NS(=O)(=O)c1ccc(CCNC=C2C(=O)NC(=S)NC2=O)cc1`: the IC50 was 11.5 µM.
